# According to ChEMBL document CHEMBL4765367, “Design, synthesis and antimicrobial evaluation of novel glycosylated-fluoroquinolones derivatives” (Eur J Med Chem, 2020):
# Structures can show the parent of a compound that is named as a salt. Calls of active or inactive are those of the source. The rule behind the calls is not given here.
# How the values were obtained:
# Escherichia coli [1] = test: Antimicrobial activity against Escherichia coli NCTC 11954 producing penicillinase assessed as inhibition of microbial growth incubated for 24 hrs by microbroth dilution method; format: functional
# Procedure, shortened: (§1)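 Bacteria were grown in suitable medium at 37 °C for 24 h and adjusted to 0.5 McFarland. Compound DMSO stocks were two-fold serially diluted in broth, and 10^6 inoculum was added. Plates were incubated at 37 °C for 24 h and read at A625. MIC is the lowest concentration showing no viability. Fluoroquinolone positive controls, DMSO negative, sterility and growth controls were included; triplicate.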
# Escherichia coli [2] = test: Antimicrobial activity against Escherichia coli ATCC 8739 assessed as inhibition of microbial growth incubated for 24 hrs by microbroth dilution method; format: functional; procedure, shortened: as §1
# Escherichia coli [3] = test: Antimicrobial activity against Escherichia coli O157:H7 assessed as inhibition of microbial growth incubated for 24 hrs by microbroth dilution method; format: functional
# Escherichia coli [4] = test: Antimicrobial activity against fluoroquinolone-resistant Escherichia coli assessed as inhibition of microbial growth incubated for 24 hrs by microbroth dilution method; format: functional
# Salmonella enterica = test: Antimicrobial activity against Salmonella enterica ATCC 13312 assessed as inhibition of microbial growth incubated for 24 hrs by microbroth dilution method; format: functional; procedure, shortened: as §1
# Pseudomonas aeruginosa = test: Antimicrobial activity against Pseudomonas aeruginosa ATCC 9627 assessed as inhibition of microbial growth incubated for 24 hrs by microbroth dilution method; format: functional; procedure, shortened: as §1
# Staphylococcus aureus [5] = test: Antimicrobial activity against methicillin-resistant Staphylococcus aureus ATCC 33591 assessed as inhibition of microbial growth incubated for 24 hrs by microbroth dilution method; format: functional
# Staphylococcus aureus [6] = test: Antimicrobial activity against methicillin-sensitive Staphylococcus aureus ATCC 9253 assessed as inhibition of microbial growth incubated for 24 hrs by microbroth dilution method; format: functional; procedure, shortened: as §1
# Listeria monocytogenes = test: Antimicrobial activity against Listeria monocytogenes ATCC 19115 assessed as inhibition of microbial growth incubated for 24 hrs by microbroth dilution method; format: functional; procedure, shortened: as §1
# Candida albicans = test: Antifungal activity against Candida albicans ATCC 10231 assessed as reduction in fungal growth incubated for 48 hrs by broth microdilution method; format: functional
# Aspergillus flavus = test: Antifungal activity against Aspergillus flavus ATCC 9643 assessed as reduction in fungal growth incubated for 48 hrs by broth microdilution method; format: functional
# Procedure, shortened: (§2)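 Conidia were harvested from cultures grown on malt extract agar at 30 °C for 7 d and counted by hemocytometer (mean of three counts). Stock suspensions were diluted 1:50 in malt extract broth. Compounds were made as 4.0 mg/mL DMSO stocks and two-fold serially diluted in broth. Plates were incubated at 30 °C for 48 h and read at A405. MIC is the lowest concentration with no viability. Fluconazole was the positive control, DMSO the vehicle; triplicate.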
# Fusarium solani = test: Antifungal activity against Fusarium solani ATCC 36031 assessed as reduction in fungal growth incubated for 48 hrs by broth microdilution method; format: functional; procedure, shortened: as §2
# Stachybotrys chartarum [7] = test: Antifungal activity against Stachybotrys chartarum IBT 7711 assessed as reduction in fungal growth incubated for 48 hrs by broth microdilution method; format: functional; procedure, shortened: as §2
# Penicillium chrysogenum = test: Antifungal activity against Penicillium chrysogenum ATCC 10106 assessed as reduction in fungal growth incubated for 48 hrs by broth microdilution method; format: functional; procedure, shortened: as §2
# L6 = test: Cytotoxicity against rat L6 cells assessed as inhibition of cell viability incubated for 24 hrs by MTT assay; format: cell-based; conditions: L6, 24 h
# Procedure, shortened: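 L6 rat myoblasts were grown in glucose-DMEM with 10% FBS, 1 mM L-glutamine, penicillin and streptomycin at 37 °C in 5% CO2. They were seeded at 2 × 10^4 cells/well and allowed to attach for 24 h. Cells were exposed to graded concentrations for 24 h, with 0.1% DMSO as vehicle. MTT (0.5 mg/mL) was added for 4 h, formazan was dissolved in DMSO, and A570 was read. Viability is given relative to vehicle. IC50 came from dose-effect curves; triplicate.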
# Escherichia coli [8] = test: Potency index, ratio of norfloxacin MIC to test compound MIC for fluoroquinolone-resistant Escherichia coli measured after 24 hrs by microbroth dilution method; format: functional
# Escherichia coli [9] = test: Potency index, ratio of ciprofloxacin HCl MIC to test compound MIC for fluoroquinolone-resistant Escherichia coli measured after 24 hrs by microbroth dilution method; format: functional
# Stachybotrys chartarum [10] = test: Potency index, ratio of fluconazole MIC to test compound MIC for Stachybotrys chartarum IBT 7711 measured after 48 hrs by broth microdilution method; format: functional
SMILES,MIC (Escherichia coli [1]),MIC (Escherichia coli [2]),MIC (Escherichia coli [3]) [µM],MIC (Escherichia coli [4]) [µM],MIC (Salmonella enterica),MIC (Pseudomonas aeruginosa),MIC (Staphylococcus aureus [5]),MIC (Staphylococcus aureus [6]),MIC (Listeria monocytogenes),MIC (Candida albicans),MIC (Aspergillus flavus),MIC (Fusarium solani) [µM],MIC (Stachybotrys chartarum [7]) [µM],MIC (Penicillium chrysogenum) [µM],IC50 (L6) [µM],Ratio (Escherichia coli [8]),Ratio (Escherichia coli [9]),Ratio (Stachybotrys chartarum [10])
CCn1cc(C(=O)N[C@H]2C(O)O[C@H](CO)[C@@H](O)[C@@H]2O)c(=O)c2cc(F)c(N3CCN(C(C)=O)CC3)cc21 (stereo not given in full),239 µM,inactive,59.9,89.8,14.9 µM,inactive,478 µM,inactive,inactive,59.9 µM,478 µM,239,120,120,3.72,3,–,–
CC(=O)OC[C@H]1OC(OC(C)=O)[C@H](NC(=O)c2cn(C3CC3)c3cc(N4CCN(C(C)=O)CC4)c(F)cc3c2=O)[C@@H](OC(C)=O)[C@@H]1OC(C)=O (stereo not given in full),inactive,inactive,178,267,11.1 µM,11.1 µM,inactive,inactive,inactive,inactive,712 µM,356,356,< 5.6,3.62,–,2,–
COc1c(N2C[C@@H]3CCCN(C(C)=O)[C@@H]3C2)c(F)cc2c(=O)c(C(=O)N[C@H]3C(OC(C)=O)O[C@H](COC(C)=O)[C@@H](OC(C)=O)[C@@H]3OC(C)=O)cn(C3CC3)c12 (stereo not given in full),inactive,162 µM,162,485,inactive,324 µM,162 µM,inactive,< 5 µM,80.9 µM,162 µM,324,324,162,5.53,–,–,–
O=C(O)c1cn(C2CC2)c2cc(N3CCNCC3)c(F)cc2c1=O [CIPROFLOXACIN HYDROCHLORIDE],–,–,–,–,< 5.2 µM,< 5.2 µM,< 5.2 µM,< 5.2 µM,0.5 µM,0.3 µM,inactive,< 10.6,85,< 10.6,–,–,–,–
CC(=O)N1CCN(c2cc3c(cc2F)c(=O)c(C(=O)N[C@H]2C(O)O[C@H](CO)[C@@H](O)[C@@H]2O)cn3C2CC2)CC1 (stereo not given in full),inactive,inactive,234,702,inactive,inactive,inactive,inactive,inactive,inactive,234 µM,468,468,234,4.03,–,–,–
COc1c(N2C[C@@H]3CCCN(C(C)=O)[C@@H]3C2)c(F)cc2c(=O)c(C(=O)N[C@H]3C(O)O[C@H](CO)[C@@H](O)[C@@H]3O)cn(C3CC3)c12 (stereo not given in full),207 µM,207 µM,828,310,inactive,51.8 µM,207 µM,inactive,103 µM,207 µM,207 µM,207,1.7,1.7,5.08,–,–,100
CCn1cc(C(=O)N[C@H]2C(OC(C)=O)O[C@H](COC(C)=O)[C@@H](OC(C)=O)[C@@H]2OC(C)=O)c(=O)c2cc(F)c(N3CCN(C(C)=O)CC3)cc21 (stereo not given in full),181 µM,inactive,45.3,136,11.3 µM,inactive,362 µM,inactive,inactive,5.6 µM,362 µM,181,45.3,45.3,5.32,2,–,2
COc1c(N2C[C@@H]3CCCN[C@@H]3C2)c(F)cc2c(=O)c(C(=O)O)cn(C3CC3)c12 [MOXIFLOXACIN],< 0.5 µM,< 0.5 µM,< 0.5,3.4,< 4.3 µM,71.5 µM,< 0.5 µM,< 0.5 µM,< 0.5 µM,1.1 µM,286 µM,286,2.3,1.1,5.78,–,–,–
OC(Cn1cncn1)(Cn1cncn1)c1ccc(F)cc1F [FLUCONAZOLE],–,–,–,–,–,–,–,–,–,408 µM,51 µM,102,102,204,–,–,–,–
CCn1cc(C(=O)O)c(=O)c2cc(F)c(N3CCNCC3)cc21 [NORFLOXACIN],24.4 µM,48.9 µM,< 5.9,294,< 5.9 µM,98 µM,24.4 µM,24.4 µM,< 5.9 µM,< 5.9 µM,783 µM,391,196,196,3.43,–,–,–
